Assay results: ChEMBL document CHEMBL1131231, “New azole antifungals. 2. Synthesis and antifungal activity of heterocyclecarboxamide derivatives of 3-amino-2-aryl-1-azolyl-2-butanol” (1998)
In brackets after ≈: the same amount, converted by molar mass.

Legend:
Type in all cases: functional
Candida albicans [1] = assay: In vivo antifungal activity against murine candidosis model after peroral administration with 0.5 mg/kg at various time intervals. (percent protection for 100% mortality with untreated group); details: route oral
Method in brief: (§1)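 Male mice, groups of 10, infected iv with 0.2 mL Candida albicans at (2–8) × 10⁷ cfu/mL. Oral suspension in 1% Tween + 0.2% carboxymethylcellulose in water, given 1, 4 and 24 h post-infection; vehicle controls and a fluconazole group at the same dose. Survival scored on days 1, 2, 3, 5, 7, 9, reported as % surviving on the day untreated, or fluconazole-treated, mortality reached 100%.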

[2] = The compound was tested in vitro for antifungal activity against 6 filamentous fungi.
Method in brief: (§2)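 Agar dilution on Kimmig's agar with 0.5% glycerol; ATCC or clinical isolates, inocula at 10⁵ cfu/mL. Drugs from 800 μg/mL stock in 50% ethanol, 2-fold serial dilutions 80 to 0.03 μg/mL in plates. Incubated 25 °C, 48 h for yeasts, 120 h for filamentous fungi. Value is geometric mean of MICs (μg/mL); >80 taken as 160, ≤0.03 as 0.03.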

[3] = The compound was tested in vitro for antifungal activity against 10 yeasts.; method in brief: as §2
Candida albicans [4] = assay: In vivo antifungal activity against murine candidosis model after peroral administration with 0.5 mg/kg at various time intervals. (percent protection for 100% mortality with fluconazole-treated group.); details: route oral; method in brief: as §1

SMILES | Protection (Candida albicans [1]) | MIC [2] | MIC [3] | Protection (Candida albicans [4])
C[C@@H](NC(=O)c1ccc(Cl)cc1)[C@](O)(Cn1cncn1)c1ccc(F)cc1F | 0% | 11 µg/mL (≈ 27 µM) | 3.9 µg/mL (≈ 9.59 µM) | 0%
C[C@@H](NC(=O)c1sc(-c2ccc(C#N)cc2)nc1C(F)(F)F)[C@](O)(Cn1cncn1)c1ccc(F)cc1F | 100% | 28 µg/mL (≈ 51 µM) | 2.9 µg/mL (≈ 5.29 µM) | <50%
Cc1nc(-c2ccc(C(C)(C)C)cc2)sc1C(=O)N[C@H](C)[C@](O)(Cn1cncn1)c1ccc(F)cc1F | 0% | 8.9 µg/mL (≈ 16.9 µM) | 2.1 µg/mL (≈ 4 µM) | 0%
C[C@@H](n1ncn(-c2ccc(OCC(F)(F)C(F)F)cc2)c1=O)[C@](O)(Cn1cncn1)c1ccc(F)cc1F | 100% | 8.9 µg/mL (≈ 16.4 µM) | 2.6 µg/mL (≈ 4.79 µM) | 100%
Cc1nc(-c2ccc(C(=N)NO)cc2)sc1C(=O)N[C@H](C)[C@](O)(Cn1cncn1)c1ccc(F)cc1F | 0% | 80 µg/mL (≈ 152 µM) | 12 µg/mL (≈ 22.7 µM) | 0%
Cc1oc(-c2ccc(Cl)cc2)cc1C(=O)N[C@H](C)[C@](O)(Cn1cncn1)c1ccc(F)cc1F | 100% | 10 µg/mL (≈ 20.5 µM) | 0.9 µg/mL (≈ 1.85 µM) | 0%
C[C@@H](NC(=O)c1nsc(-c2ccc(Cl)cc2)n1)[C@](O)(Cn1cncn1)c1ccc(F)cc1F | 80% | > 80 µg/mL | 1.4 µg/mL (≈ 2.85 µM) | 10%
Cc1nc(-c2ccc(C#N)cc2)sc1C(=O)N[C@H](C)[C@](O)(Cn1cncn1)c1ccc(C(F)(F)F)cc1 | 0% | > 80 µg/mL | 2 µg/mL (≈ 3.8 µM) | 0%
C[C@@H](NC(=O)c1ccc(-c2ccc(Cl)cc2)o1)[C@](O)(Cn1cncn1)c1ccc(F)cc1F | 0% | > 80 µg/mL | 1.5 µg/mL (≈ 3.17 µM) | 0%
Cc1sc(-c2ccc(Cl)cc2)nc1C(=O)N[C@H](C)[C@](O)(Cn1cncn1)c1ccc(F)cc1F |  | > 80 µg/mL | > 80 µg/mL | 
C[C@@H](NC(=O)c1ccn(-c2ccc(Cl)cc2)c1)[C@](O)(Cn1cncn1)c1ccc(F)cc1F | 0% | 17 µg/mL (≈ 36 µM) | 1.2 µg/mL (≈ 2.54 µM) | 0%
Cc1nc(-c2sc(-c3ccc(Cl)cc3)nc2C)sc1C(=O)N[C@H](C)[C@](O)(Cn1cncn1)c1ccc(F)cc1F | 10% | > 80 µg/mL | 1.8 µg/mL (≈ 2.99 µM) | 0%
C[C@@H](NC(=O)c1ccc(-c2ccc(Cl)cc2)cc1)[C@](O)(Cn1cncn1)c1ccc(F)cc1F | 100% | 18 µg/mL (≈ 37.3 µM) | 0.3 µg/mL (≈ 0.621 µM) | 100%
C[C@@H](NC(=O)c1cnn(-c2ccc(C(F)(F)F)cc2)c1N)[C@](O)(Cn1cncn1)c1ccc(F)cc1F |  | 28 µg/mL (≈ 53.7 µM) | 3.3 µg/mL (≈ 6.33 µM) | 
C[C@@H](NC(=O)c1sc(-c2ccc(C(F)(F)F)cc2)nc1C(F)(F)F)[C@](O)(Cn1cncn1)c1ccc(F)cc1F | 90% | 17 µg/mL (≈ 28.7 µM) | 1.6 µg/mL (≈ 2.71 µM) | <20%
C[C@@H](NC(=O)c1cnc(-c2ccc(Cl)cc2)s1)[C@](O)(Cn1cncn1)c1ccc(F)cc1F | 100% | 6.3 µg/mL (≈ 12.9 µM) | 0.7 µg/mL (≈ 1.43 µM) | 100%
C[C@@H](NC(=O)c1nnc(-c2ccc(Cl)cc2)o1)[C@](O)(Cn1cncn1)c1ccc(F)cc1F | 10% | > 80 µg/mL | 49 µg/mL (≈ 103 µM) | 0%
Cc1nc(C)c(C(=O)N[C@H](C)[C@](O)(Cn2cncn2)c2ccc(F)cc2F)s1 | 0% | > 80 µg/mL | 19 µg/mL (≈ 46.6 µM) | 0%
Cc1cc(-c2ccc(Cl)cc2)sc1C(=O)N[C@H](C)[C@](O)(Cn1cncn1)c1ccc(F)cc1F | 100% | 0.7 µg/mL (≈ 1.39 µM) | 0.3 µg/mL (≈ 0.596 µM) | 20%
Cc1nc(S(=O)(=O)c2ccc(Cl)cc2)sc1C(=O)N[C@H](C)[C@](O)(Cn1cncn1)c1ccc(F)cc1F | 0% | > 80 µg/mL | 7.6 µg/mL (≈ 13.4 µM) | 0%
Cc1nc(-c2ccc(Cl)cc2)oc1C(=O)N[C@H](C)[C@](O)(Cn1cncn1)c1ccc(F)cc1F | 40% | 40 µg/mL (≈ 82 µM) | 3.7 µg/mL (≈ 7.58 µM) | 0%
C[C@@H](NC(=O)c1ccc(C(F)(F)F)cc1)[C@](O)(Cn1cncn1)c1ccc(F)cc1F | 100% | 22 µg/mL (≈ 50 µM) | 4.6 µg/mL (≈ 10.4 µM) | 100%
Cc1nc(-c2ccc(C(N)=O)cc2)sc1C(=O)N[C@H](C)[C@](O)(Cn1cncn1)c1ccc(F)cc1F | 0% | > 80 µg/mL | 20 µg/mL (≈ 39 µM) | 0%

SMILES | Protection (Candida albicans [1]) | MIC [2] | MIC [3] | Protection (Candida albicans [4])
C[C@@H](NC(=O)c1noc(-c2ccc(Cl)cc2)n1)[C@](O)(Cn1cncn1)c1ccc(F)cc1F | 100% | 32 µg/mL (≈ 67.4 µM) | 2.1 µg/mL (≈ 4.42 µM) | 10%
Cc1nc(COc2ccc(Cl)cc2)sc1C(=O)N[C@H](C)[C@](O)(Cn1cncn1)c1ccc(F)cc1F | 30% | 2.9 µg/mL (≈ 5.43 µM) | 0.6 µg/mL (≈ 1.12 µM) | 0%
Cc1nc(-c2ccc(C#N)cc2)sc1C(=O)N[C@H](C)[C@](O)(Cn1cncn1)c1ccc(Cl)cc1Cl | 100% | 5 µg/mL (≈ 9.48 µM) | 0.4 µg/mL (≈ 0.758 µM) | 100%
C[C@@H](NC(=O)c1cccc(-c2ccc(Cl)cc2)c1)[C@](O)(Cn1cncn1)c1ccc(F)cc1F | 40% | > 80 µg/mL | 0.3 µg/mL (≈ 0.621 µM) | 0%
Cc1nc(-c2ccc(Cl)cc2)n(C)c1C(=O)N[C@H](C)[C@](O)(Cn1cncn1)c1ccc(F)cc1F | 100% | 18 µg/mL (≈ 35.9 µM) | 2.6 µg/mL (≈ 5.19 µM) | 0%
Cc1nc(-c2ccccc2)sc1C(=O)N[C@H](C)[C@](O)(Cn1cncn1)c1ccc(F)cc1F | 30% | 7.6 µg/mL (≈ 16.2 µM) | 1.4 µg/mL (≈ 2.98 µM) | 0%
C[C@@H](NC(=O)c1csc(-c2ccc(Cl)cc2)n1)[C@](O)(Cn1cncn1)c1ccc(F)cc1F | 0% | > 80 µg/mL | 4.5 µg/mL (≈ 9.18 µM) | 0%
C[C@@H](NC(=O)c1sc(-c2ccc(C3N=NN=N3)cc2)nc1C(F)(F)F)[C@](O)(Cn1cncn1)c1ccc(F)cc1F | 30% | > 80 µg/mL | 75 µg/mL (≈ 127 µM) | 0%
CC(=O)ONC(=N)c1ccc(-c2nc(C)c(C(=O)N[C@H](C)[C@](O)(Cn3cncn3)c3ccc(F)cc3F)s2)cc1 | 70% | 45 µg/mL (≈ 79 µM) | 14 µg/mL (≈ 24.6 µM) | 0%
C[C@@H](NC(=O)c1sc(-c2ccc(Cl)cc2)nc1C(F)(F)F)[C@](O)(Cn1cncn1)c1ccc(F)cc1F | 100% | 8.9 µg/mL (≈ 16 µM) | 2 µg/mL (≈ 3.58 µM) | <70%
C[C@@H](NC(=O)c1ccc(-c2cc(C(F)(F)F)nn2C)s1)[C@](O)(Cn1cncn1)c1ccc(F)cc1F | 10% | 28 µg/mL (≈ 53.2 µM) | 2.3 µg/mL (≈ 4.37 µM) | 0%
Cc1nc(-c2ccc(C#N)cc2)sc1C(=O)N(C)[C@H](C)[C@](O)(Cn1cncn1)c1ccc(F)cc1F | 100% | 4.5 µg/mL (≈ 8.85 µM) | 0.8 µg/mL (≈ 1.57 µM) | 100%
Cc1nc(-c2ccc(F)cc2)sc1C(=O)N[C@H](C)[C@](O)(Cn1cncn1)c1ccc(F)cc1F | 100% | 1.8 µg/mL (≈ 3.69 µM) | 1.1 µg/mL (≈ 2.26 µM) | 80%
CCCS(=O)(=O)c1csc(C(=O)N[C@H](C)[C@](O)(Cn2cncn2)c2ccc(F)cc2F)c1N |  | 23 µg/mL (≈ 46 µM) | 4.4 µg/mL (≈ 8.81 µM) | 
C[C@@H](NC(=O)c1nc(-c2ccc(Cl)cc2)no1)[C@](O)(Cn1cncn1)c1ccc(F)cc1F | 80% | 80 µg/mL (≈ 168 µM) | 2.1 µg/mL (≈ 4.42 µM) | 10%
C[C@@H](NC(=O)c1nc(-c2ccc(Cl)cc2)ns1)[C@](O)(Cn1cncn1)c1ccc(F)cc1F | 10% | > 80 µg/mL | 11 µg/mL (≈ 22.4 µM) | 0%
Cc1nc(Oc2ccc(Cl)cc2)sc1C(=O)N[C@H](C)[C@](O)(Cn1cncn1)c1ccc(F)cc1F | 10% | 4 µg/mL (≈ 7.69 µM) | 1.5 µg/mL (≈ 2.88 µM) | 0%
CCC(C)n1ncn(-c2ccc(N3CCN(c4ccc(OC[C@@H]5CO[C@@](Cn6cncn6)(c6ccc(Cl)cc6Cl)O5)cc4)CC3)cc2)c1=O (some centres not stated) [ITRACONAZOLE] | 0% | 63 µg/mL (≈ 89.3 µM) | 5.2 µg/mL (≈ 7.37 µM) | 0%
Cc1nc(-c2ccc(C#N)cc2)sc1C(=O)N[C@H](C)[C@](O)(Cn1cncn1)c1ccccc1F | 100% | 5 µg/mL (≈ 10.5 µM) | 1.5 µg/mL (≈ 3.15 µM) | 60%
Cc1cc(-c2ccc(C#N)cc2)sc1C(=O)N[C@H](C)[C@](O)(Cn1cncn1)c1ccc(F)cc1F | 100% | 8.9 µg/mL (≈ 18 µM) | 0.7 µg/mL (≈ 1.42 µM) | 70%
Cc1nc(Br)sc1C(=O)N[C@H](C)[C@](O)(Cn1cncn1)c1ccc(F)cc1F |  | 32 µg/mL (≈ 67.8 µM) | 4.6 µg/mL (≈ 9.74 µM) | 
Cc1c(C(=O)N[C@H](C)[C@](O)(Cn2cncn2)c2ccc(F)cc2F)cnn1C |  | > 80 µg/mL | > 80 µg/mL | 
C[C@@H](n1cnc2cc(-c3ccc(-n4ncnn4)cc3)sc2c1=O)[C@](O)(Cn1cncn1)c1ccc(F)cc1F |  | > 80 µg/mL | 1.9 µg/mL (≈ 3.47 µM) | 
